Tests used:
Integrin alpha-V/beta-5 = Integrin alpha-V/beta-5 (Homo sapiens, UniProt P06756+P18084); assay: Displacement of [125I]echistatin from human integrin alphaVbeta5; format: protein-complex assay
Summary of the method: (§1)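 Solid-phase competition binding to αvβ3 and αvβ5 purified from human placenta. Receptors coated overnight at 4 °C (αvβ3 at 500 ng/mL, αvβ5 at 1000 ng/mL) in Tris pH 7.4 buffer with Ca2+, Mg2+ and Mn2+, then blocked with 1% BSA. [125I]echistatin used at 0.05 nM (αvβ3) or 0.1 nM (αvβ5) against test compound from 100 μM to 0.01 nM. Incubation 3 h at room temperature, in triplicate. Nonspecific binding defined with 1 μM unlabeled echistatin. IC50 taken as 50% inhibition of radioligand binding.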

Integrin alpha-V/beta-3 = Integrin alpha-V/beta-3 (Homo sapiens, UniProt P05106+P06756); assay: Displacement of [125I]echistatin from human integrin alphaVbeta3; format: protein-complex assay; summary of the method: as §1
Sequence of Integrin alpha-V/beta-3 (P05106 27-788 limits assumed): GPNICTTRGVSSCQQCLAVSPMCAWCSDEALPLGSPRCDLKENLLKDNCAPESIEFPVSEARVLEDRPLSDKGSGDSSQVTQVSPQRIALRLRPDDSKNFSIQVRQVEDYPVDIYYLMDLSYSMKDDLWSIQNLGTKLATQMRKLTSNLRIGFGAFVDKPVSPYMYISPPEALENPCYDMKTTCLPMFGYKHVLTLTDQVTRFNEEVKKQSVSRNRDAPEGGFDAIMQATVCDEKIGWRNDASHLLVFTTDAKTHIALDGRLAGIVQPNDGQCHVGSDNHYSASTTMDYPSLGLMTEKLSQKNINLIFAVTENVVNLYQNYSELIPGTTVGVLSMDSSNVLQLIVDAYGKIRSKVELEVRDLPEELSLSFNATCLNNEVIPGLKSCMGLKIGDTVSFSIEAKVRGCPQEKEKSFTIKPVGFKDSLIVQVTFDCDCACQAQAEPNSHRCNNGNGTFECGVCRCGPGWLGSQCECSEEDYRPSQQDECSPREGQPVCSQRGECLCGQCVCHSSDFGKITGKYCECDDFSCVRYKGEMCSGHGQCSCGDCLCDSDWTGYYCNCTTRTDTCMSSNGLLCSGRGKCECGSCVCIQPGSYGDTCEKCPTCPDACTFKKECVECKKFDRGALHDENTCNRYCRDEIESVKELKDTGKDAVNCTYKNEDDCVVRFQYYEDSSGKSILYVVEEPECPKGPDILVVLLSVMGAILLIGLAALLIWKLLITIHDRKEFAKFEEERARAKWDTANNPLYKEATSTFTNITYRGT
Sequence of Integrin alpha-V/beta-3 (P06756 31-889 limits assumed): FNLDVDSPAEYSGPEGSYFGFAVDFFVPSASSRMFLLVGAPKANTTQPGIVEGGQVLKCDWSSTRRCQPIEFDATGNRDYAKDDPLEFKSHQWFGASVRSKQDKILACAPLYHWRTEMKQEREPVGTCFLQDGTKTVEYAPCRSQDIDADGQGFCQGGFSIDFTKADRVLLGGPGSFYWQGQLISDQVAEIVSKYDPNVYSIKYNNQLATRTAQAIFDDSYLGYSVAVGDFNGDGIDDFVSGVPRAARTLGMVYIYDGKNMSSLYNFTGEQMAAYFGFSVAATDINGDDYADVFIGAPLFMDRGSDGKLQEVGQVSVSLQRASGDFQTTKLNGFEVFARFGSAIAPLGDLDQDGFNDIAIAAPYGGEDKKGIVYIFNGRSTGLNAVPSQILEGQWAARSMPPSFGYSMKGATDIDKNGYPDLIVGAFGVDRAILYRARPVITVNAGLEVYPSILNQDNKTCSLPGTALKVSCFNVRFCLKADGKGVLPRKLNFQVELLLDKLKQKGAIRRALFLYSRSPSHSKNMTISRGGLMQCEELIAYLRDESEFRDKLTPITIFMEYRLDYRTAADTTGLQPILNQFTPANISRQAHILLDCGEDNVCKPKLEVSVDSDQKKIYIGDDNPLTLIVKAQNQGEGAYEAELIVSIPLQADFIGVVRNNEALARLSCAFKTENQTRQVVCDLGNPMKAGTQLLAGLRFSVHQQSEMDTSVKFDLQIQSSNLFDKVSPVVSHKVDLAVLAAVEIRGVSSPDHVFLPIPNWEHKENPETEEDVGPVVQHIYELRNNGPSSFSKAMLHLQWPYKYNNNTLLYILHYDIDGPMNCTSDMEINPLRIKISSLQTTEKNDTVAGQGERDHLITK
Sequence of Integrin alpha-V/beta-3 (P06756 891-1048 limits assumed): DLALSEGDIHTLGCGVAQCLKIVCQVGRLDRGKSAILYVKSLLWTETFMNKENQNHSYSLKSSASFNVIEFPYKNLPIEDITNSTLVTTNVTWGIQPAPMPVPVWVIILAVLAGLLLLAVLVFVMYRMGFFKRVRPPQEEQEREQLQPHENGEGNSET

Sequence of Integrin alpha-V/beta-5 (P06756 31-889 limits assumed): as the sequence (P06756 31-889 limits assumed) above
Sequence of Integrin alpha-V/beta-5 (P06756 891-1048 limits assumed): as the sequence (P06756 891-1048 limits assumed) above
Sequence of Integrin alpha-V/beta-5 (P18084 24-799 limits assumed): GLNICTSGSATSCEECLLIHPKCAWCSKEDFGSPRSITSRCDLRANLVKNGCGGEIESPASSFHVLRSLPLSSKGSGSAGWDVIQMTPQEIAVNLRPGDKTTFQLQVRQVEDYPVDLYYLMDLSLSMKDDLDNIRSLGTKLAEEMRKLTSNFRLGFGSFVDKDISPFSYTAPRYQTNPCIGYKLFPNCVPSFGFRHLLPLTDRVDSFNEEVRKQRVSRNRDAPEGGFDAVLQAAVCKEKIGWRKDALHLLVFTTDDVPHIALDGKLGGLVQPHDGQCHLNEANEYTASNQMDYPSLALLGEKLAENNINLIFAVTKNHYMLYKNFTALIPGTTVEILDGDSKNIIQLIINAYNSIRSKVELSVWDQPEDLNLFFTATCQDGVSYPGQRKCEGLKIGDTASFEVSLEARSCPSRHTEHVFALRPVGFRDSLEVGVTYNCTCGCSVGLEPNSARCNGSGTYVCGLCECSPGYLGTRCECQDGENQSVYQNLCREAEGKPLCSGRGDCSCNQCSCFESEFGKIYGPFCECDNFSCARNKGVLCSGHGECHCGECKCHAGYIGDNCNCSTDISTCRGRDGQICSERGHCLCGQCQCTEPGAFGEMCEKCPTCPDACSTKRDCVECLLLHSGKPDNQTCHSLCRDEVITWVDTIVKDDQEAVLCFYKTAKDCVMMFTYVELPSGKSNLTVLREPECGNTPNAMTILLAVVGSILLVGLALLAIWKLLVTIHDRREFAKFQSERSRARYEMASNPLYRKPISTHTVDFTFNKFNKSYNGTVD

N=C(N)N1CCN(CCc2cn(CC(=O)N(CC(=O)O)c3ccccc3)nn2)CC1
IC50 (Integrin alpha-V/beta-5): > 10 µM | IC50 (Integrin alpha-V/beta-3): > 10 µM

NC(N)=NCCCc1cn(CC(=O)N(CC(=O)O)c2ccccc2)nn1
IC50 (Integrin alpha-V/beta-5): > 10 µM | IC50 (Integrin alpha-V/beta-3): > 10 µM

N=C(N)NCCc1cn(CC(=O)N(CC(=O)O)c2ccccc2)nn1
IC50 (Integrin alpha-V/beta-5): > 10 µM | IC50 (Integrin alpha-V/beta-3): > 10 µM

NC(N)=NCc1cn(CC(=O)N(CC(=O)O)c2ccccc2)nn1
IC50 (Integrin alpha-V/beta-5): > 10 µM | IC50 (Integrin alpha-V/beta-3): > 10 µM
